Data set [1] in a line: Inhibition of acetate buffer-initiated beta-hematin polymerization at 50 uM measured after 48 hrs relative to control. The method in brief:
(§1)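 Hemin chloride (4 mM in DMSO) was dispensed into plates with compound in DMSO (50-5 µM), in triplicate. Water or DMSO served as controls. Reaction was started with 0.2 M acetate buffer, pH 4.4, and run at 37 °C for 48 h. The pellet was centrifuged, washed twice with DMSO, dissolved in 0.2 N NaOH, diluted 1:2 in 0.1 N NaOH and read at 405 nm as % inhibition.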

Data set [2] can be described thus: Inhibition of acetate buffer-initiated beta-hematin polymerization measured after 48 hrs. The method in brief: as §1
Data set [3] is described as follows: Cytotoxicity against mouse peritoneal macrophages assessed as growth inhibition after 48 hrs by MTT assay. The note with it: read-out: LD50. The format is cell-based, Peritoneal macrophage. The method in brief: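 Murine peritoneal macrophages plated at 5 × 10^4 cells/well in DMEM with 5 mM L-glutamine, 10% FBS and antibiotics, then incubated overnight at 5% CO2. Compounds added at varied concentrations in duplicate wells, 48 h further incubation. Viability read by MTT reduction as % of untreated controls. LD50 taken by non-linear regression of % viability vs log concentration.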
On the technique in general: Tetrazolium assays rely on reduction of a dye to a coloured formazan, in cell work by metabolically active cells.

Data set [4] in a line: Hemolytic activity in human RBC after 45 mins by spectrophotometric method. Type of data set: ADME, cell-based, Erythrocyte. The note with it: red blood cells (erythrocytes). The method, boiled down: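 Human RBCs from 50% Alsever's solution were spun at 800g for 10 min and washed three times in saline. Compounds (5-5000 µM) were incubated with a 2% final RBC suspension at 37°C for 45 min. Released haemoglobin was read at 550 nm, with water as the 100% lysis control and saline as the negative control. Result given as the concentration lysing half the RBCs.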

Data set [5] has as its system Plasmodium berghei. Kind of data set: Antimalarial activity against Plasmodium berghei ANKA infected in Balb/c mouse assessed as mouse survival time at 20 mg/kg, ip qd administered for 4 days starting from 2 hrs post infection (reference value: 6.8 +/- 0.7day). Type of data set: functional. The method, boiled down: (§2)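 Male Balb-C mice (18-22 g, n=6 per group) infected i.v. via caudal vein with 10^6 P. berghei-infected RBC. Treatment started 2 h post-infection, once daily i.p. for 4 days. Compounds dissolved in DMSO (0.1 M stock), diluted with 2% Saline-Tween 20. Saline-treated controls. Survival time recorded relative to saline group. Parasitemia by Giemsa-stained smears at day 4. Mean±SD.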

For data set [6], the system named is Plasmodium berghei. Kind of data set: Antimalarial activity against Plasmodium berghei ANKA infected in Balb/c mouse assessed as parasitemia at 20 mg/kg, ip qd administered for 4 days starting from 2 hrs post infection by Giemsa staining based microscopic method (reference value: 65.2 +/- 2.58%). Type of data set: functional.
In data set [7] the test system is Plasmodium berghei. Kind of data set: Antimalarial activity against Plasmodium berghei ANKA infected in Balb/c mouse assessed as mouse survival time at 25 mg/kg, ip qd administered for 4 days starting from 2 hrs post infection (reference value: 6.8 +/- 0.7day). The format is functional. The method in brief:
as §2

For data set [8], the system named is Plasmodium berghei. Kind of data set: Antimalarial activity against Plasmodium berghei ANKA infected in Balb/c mouse assessed as parasitemia at 25 mg/kg, ip qd administered for 4 days starting from 2 hrs post infection by Giemsa staining based microscopic method (reference value: 65.2 +/- 2.58%). Type of data set: functional.

The source of these data is ChEMBL document CHEMBL4145443, “Synthesis, β-hematin inhibition studies and antimalarial evaluation of new dehydroxy isoquine derivatives against Plasmodium berghei: A promising antimalarial agent” (Eur J Med Chem, 2018).

Structures are written as SMILES.

As for `CC(C)(C)NCc1ccc(Nc2ccnc3cc(Cl)ccc23)cc1.Cl`, the inhibition (as a rule, the change of the read-out against control, counted positive when it falls) in data set [1] stood at 98.6%. Also, the IC50 (as a rule, the concentration that inhibits the measured activity by half) in data set [2] was found to be 1.66 µM. Moreover, the CC50 at 48 h in data set [3] was found to be 47.1 µM. Further, the HC50 (usually the concentration that lyses half of the red blood cells) at 0.75 h in data set [4] came out at 1.49 mM. In the data set with Plasmodium berghei [5], the Time was 25.8 days. The Activity in the data set with Plasmodium berghei [6] was 4%.

In the case of `CCN(CC)Cc1ccc(Nc2ccnc3cc(Cl)ccc23)cc1`, in data set [1], the inhibition came out at 98.2%. Moreover, half-maximal inhibition in data set [2] (IC50) was put at 1.78 µM. Moreover, the CC50 at 48 h in data set [3] was 42.4 µM. This compound also showed a concentration for 50% haemolysis (HC50) at 0.75 h in data set [4] of 2.92 mM. Besides, the Time with Plasmodium berghei [5] amounted to 24.9 days. The Activity in the data set with Plasmodium berghei [6] worked out at 3.8%.

`Clc1ccc2c(Nc3ccc(CN4CCOCC4)cc3)ccnc2c1` came in with an inhibition in data set [1] of 5.17%. Besides, the IC50 in data set [2] was over 50 µM. Moreover, the CC50 at 48 h in data set [3] stood at 36.2 µM. The compound also had an HC50 at 0.75 h in data set [4] of 0.591 mM.

Consider `CCN(CC)CCCC(C)Nc1ccnc2cc(Cl)ccc12` (stereo unspecified) [CHLOROQUINE], for which the inhibition in data set [1] turned out to be 98.6%. In addition, in data set [2], the half-inhibitory concentration (IC50) was 1.48 µM. The same compound had an HC50 at 0.75 h in data set [4] of over 1.5 mM. In addition, the Time in the data set on Plasmodium berghei [7] turned out to be 29.4 days. Further, in the data set on Plasmodium berghei [8], the Activity is given as 0.6%.
